ChEMBL document CHEMBL4616673 (J Med Chem, 2020)
Values joined by “and” are separate entries in the source; they are usually repeats but may differ in a detail not shown here. Identical values can stand only once.

Key:
Raji [1] = assay: Antitumor activity against human Raji cells xenografted in NOD-SCID nude mouse assessed as tumor growth inhibition at 30 mg/kg/day, po administered 6 days a week for 3 weeks relative to control; format: functional; conditions: read-out: TGI
How it was run: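 Nude mice given 1 × 10^7 Raji cells s.c. in serum-free medium plus basement membrane matrix. Randomized at 100–200 mm3 tumour volume (n = 6 per group). Oral dosing 6 days/week for 3 weeks. Vehicles: 30 mg/kg/d in 5% NMP/95% PEG400, 10 mg/kg/d in 30% PEG300/70% saline. Volume = ab²/2 every 3 days. TGI from treated vs control volume change, initial to final day.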

A-375 = assay: Antiproliferative activity against human A375 cells assessed as reduction in cell viability measured after 48 hrs by MTT assay; format: functional, cell-based; conditions: Homo sapiens, A-375, 48 h
HCT-116 = assay: Antiproliferative activity against human HCT116 cells assessed as reduction in cell viability measured after 48 hrs by MTT assay; format: functional, cell-based; conditions: Homo sapiens, HCT-116, 48 h
MCF7 = assay: Antiproliferative activity against human MCF7 cells assessed as reduction in cell viability measured after 48 hrs by MTT assay; format: functional, cell-based; conditions: Homo sapiens, MCF7, 48 h
Raji [2] = assay: Cell cycle arrest in human Raji cells assessed as accumulation at S phase at 0.125 uM measured after 24 hrs by propidium iodide/RNase staining based flow cytometry (reference value: 52%); format: functional
Raji [3] = assay: Induction of apoptosis in human Raji cells assessed as early apoptotic cells at 0.031 uM measured after 48 hrs by Annexin V-FITC staining based flow cytometry (reference value: 1 %); format: functional
Raji [4] = assay: Induction of apoptosis in human Raji cells assessed as live cells at 0.063 uM measured after 48 hrs by Annexin V-FITC staining based flow cytometry (reference value: 98.09 %); format: functional
Raji [5] = assay: Induction of apoptosis in human Raji cells assessed as early apoptotic cells at 0.063 uM measured after 48 hrs by Annexin V-FITC staining based flow cytometry (reference value: 1 %); format: functional
Raji [6] = assay: Induction of apoptosis in human Raji cells assessed as necrotic cells at 0.125 uM measured after 48 hrs by Annexin V-FITC staining based flow cytometry (reference value: 0.21 %); format: functional
[7] = Stability of the compound in pH 9 buffer assessed as decrease in compound concentration at 0.01 mg/ml measured up to 24 hrs by LC-MS analysis; format: physicochemical; conditions: read-out: Drug degradation
How it was run: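 Compound at 0.01 mg/mL final in buffer containing 10% acetonitrile at pH 1.0, 4.5, 6.6, 7.4 or 9.0. Held at 37 °C, sampled at 0, 2, 4, 6, 8, 10, 12 and 24 h. Remaining compound by LC-MS.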

[8] = Tmax in Sprague-Dawley rat at 25 mg/kg, po administered via gavage by LC-MS analysis; format: ADME, organism-based; conditions: in vivo
How it was run: (§1)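 Male Sprague-Dawley rats, fasted overnight, jugular vein catheter for serial blood sampling. Single dose of 25 mg/kg by oral gavage or 5 mg/kg by tail-vein injection. Blood drawn at set times and spun at once for plasma, plasma drug by LC-MS. Parameters given as mean, n = 6.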

[9] = Oral bioavailability in Sprague-Dawley rat at 25 mg/kg administered via gavage by LC-MS analysis; format: ADME, organism-based; conditions: in vivo; how it was run: as §1
Raji [10] = assay: Antitumor activity against human Raji cells xenografted in NOD-SCID nude mouse assessed as tumor growth inhibition at 80 mg/kg/day, po administered 6 days a week for 3 weeks relative to control; format: functional; conditions: read-out: TGI
[11] = Toxicity in NOD-SCID nude mouse xenografted with human Raji cells assessed as effect on body weight at 30 mg/kg/day, po administered 6 days a week for 3 weeks and measured every 3 days; format: organism-based; conditions: in vivo
How it was run: (§2)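 Mice, 6-7 weeks old, injected s.c. with 1×10^7 Raji cells in serum-free medium plus basement membrane matrix. At 100–200 mm3 tumours, randomised (n=6). Oral dosing 6 days/week for 3 weeks: 30 mg/kg/d free compound suspended in 5% NMP/95% PEG400, or 40 or 80 mg/kg/d nanocrystal. Body weight and tumour volume measured every 3 days.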

[12] = Toxicity in NOD-SCID nude mouse xenografted with human Raji cells assessed as dermatitis at 40 to 80 mg/kg/day, po administered 6 days a week for 3 weeks; format: organism-based; conditions: in vivo; how it was run: as §2
[13] = Acute toxicity in BALB/c mouse assessed as effect on blood BILT level at 400 mg/kg, po measured on day 14; format: organism-based; conditions: in vivo
How it was run: (§3)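 BALB/c mice, female and male, 6-8 weeks old, given oral doses within 24 h, up to 400 mg/kg (free compound) or 800 mg/kg (nanocrystal formulation). Watched for body weight loss, diarrhea, anorexia, skin ulcer and toxic death. Serum biochemistry panel was run at the end of treatment.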

[14] = Acute toxicity in BALB/c mouse assessed as effect on blood GLU level at 400 mg/kg, po measured on day 14; format: organism-based; conditions: in vivo; how it was run: as §3
[15] = Acute toxicity in BALB/c mouse assessed as effect on blood BUN level at 400 mg/kg, po measured on day 14; format: organism-based; conditions: in vivo; how it was run: as §3
[16] = Acute toxicity in BALB/c mouse assessed as effect on blood CHO1 level at 400 mg/kg, po measured on day 14; format: organism-based; conditions: in vivo; how it was run: as §3
[17] = Acute toxicity in BALB/c mouse assessed as effect on blood TG level at 400 mg/kg, po measured on day 14; format: organism-based; conditions: in vivo; how it was run: as §3
[18] = Acute toxicity in BALB/c mouse assessed as effect on blood ALB level at 800 mg/kg, po measured on day 14; format: organism-based; conditions: in vivo; how it was run: as §3
[19] = Acute toxicity in BALB/c mouse assessed as effect on blood GLU level at 800 mg/kg, po measured on day 14; format: organism-based; conditions: in vivo; how it was run: as §3
[20] = Acute toxicity in BALB/c mouse assessed as effect on blood LDH level at 800 mg/kg, po measured on day 14; format: organism-based; conditions: in vivo; how it was run: as §3
[21] = Acute toxicity in BALB/c mouse assessed as effect on kidney at 400 mg/kg, po measured on day 14 by H and E staining based light microscopic analysis; format: organism-based; conditions: in vivo
How it was run: (§4)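 Female and male BALB/c mice, 6-8 weeks old, dosed orally within 24 h at up to 400 mg/kg (free compound) or 800 mg/kg (nanocrystal). At the end of treatment, heart, liver, spleen, lung and kidney were sectioned, stained with H&E and imaged by light microscopy.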

[22] = Acute toxicity in BALB/c mouse assessed as effect on spleen at 800 mg/kg, po measured on day 14 by H and E staining based light microscopic analysis; format: organism-based; conditions: in vivo; how it was run: as §4
[23] = Acute toxicity in BALB/c mouse assessed as effect on lung at 800 mg/kg, po measured on day 14 by H and E staining based light microscopic analysis; format: organism-based; conditions: in vivo; how it was run: as §4
[24] = Acute toxicity in BALB/c mouse assessed as effect on kidney at 800 mg/kg, po measured on day 14 by H and E staining based light microscopic analysis; format: organism-based; conditions: in vivo; how it was run: as §4

SMILES: O=C1c2ccccc2C(=O)c2c1nnn2-c1cc(F)c(-c2ccccc2F)c(F)c1
- inhibition in vivo at 30 mg/kg/day (Raji [1]): 42%
- IC50 (A-375): 20 nM
- IC50 (HCT-116): 290 nM
- IC50 (MCF7): 9.61 µM
- Activity (Raji [2]): 86.31%
- Activity (Raji [3]): 3.09%
- Activity (Raji [4]): 92.31%
- Activity (Raji [5]): 3.08%
- Activity (Raji [6]): 0.39%
- degraded at 24 h, 0.01 mg/ml [7]: 15%
- Tmax [8]: 10 h and 27 h
- F [9]: 9.66% and 25.16%
- inhibition in vivo at 80 mg/kg/day (Raji [10]): 68%
- Activity [11]: Non-Toxic
- Activity [12]: Non-Toxic
- Activity [13]: Non-Toxic
- Activity [14]: Non-Toxic
- Activity [15]: Non-Toxic
- Activity [16]: Non-Toxic
- Activity [17]: Non-Toxic
- Activity [18]: Non-Toxic
- Activity [19]: Non-Toxic
- Activity [20]: Non-Toxic
- Activity [21]: Non-Toxic
- Activity [22]: Non-Toxic
- Activity [23]: Non-Toxic
- Activity [24]: Non-Toxic
